The source of these data is ChEMBL document CHEMBL1687924, “Antiviral activity of seed extract from Citrus bergamia towards human retroviruses” (Bioorg Med Chem, 2011).

The subject of data set [1] is Human T-cell leukemia virus type I. Nature of the data set: Antiviral activity against Human T-cell leukemia/lymphoma virus type 1 infected in human PBMC assessed as inhibition of tax/rex gene expression at 10 ug/ml after 3 weeks post infection by quantitative real time RT-PCR. It counts as functional, organism-based. The procedure, abridged:
(§1)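 Compound was added to PBMC cultures at the onset of HTLV-1 infection and re-added at half concentration on days 3, 7 and 10 pi, with 0.5% methanol as vehicle control. Cells were harvested 3 weeks pi and debris removed on a density gradient. Tax/rex mRNA was quantified by SYBR Green RT-PCR (40 cycles, 95/60 °C) against GUSB using the comparative Ct method.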

Data set [2] deals with Human immunodeficiency virus 1. As to the kind of experiment: Antiviral activity against HIV1 infected in human PBMC assessed as inhibition of gag gene expression at 10 ug/ml after 5 days post infection by quantitative real time RT-PCR. The format is functional, organism-based. The procedure, abridged: (§2)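 PBMC were stimulated overnight with 2 µg/ml PHA and infected for 2 h with clarified H9/HIV-1IIIB supernatant at 20 ng/ml p24. They were then cultured with IL-2 20 U/ml. Compound was added 4 h before infection and re-added daily at half concentration, with 0.5% methanol as vehicle control. At 5 days pi, gag mRNA was measured by SYBR Green RQ-PCR in triplicate, normalized to GUSB (2^-ΔΔCt).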
(Real-time PCR tracks product formation cycle by cycle.)

Data set [3] deals with Human T-cell leukemia virus type I. As to the kind of experiment: Antiviral activity against Human T-cell leukemia/lymphoma virus type 1 infected in human PBMC assessed as inhibition of tax/rex gene expression after 3 weeks post infection by quantitative real time RT-PCR. It counts as functional, organism-based. The settings on record: Primate T-lymphotropic virus 1, 504 h. The procedure, abridged:
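PBMC infected with HTLV-1. Compounds were added at infection onset, then at half concentration on days 3, 7 and 10 pi; the vehicle was up to 0.5% methanol. Cells were harvested 3 weeks pi and debris removed on a density gradient. tax/rex mRNA was measured by SYBR RQ-PCR normalized to GUSB (2^-ΔΔCt). RQ-IC50 came from three experiments, each in triplicate.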

The test system of data set [4] is Human immunodeficiency virus 1. As to the kind of experiment: Antiviral activity against HIV1 infected in human PBMC assessed as inhibition of gag gene expression after 5 days post infection by quantitative real time RT-PCR. The format is functional, organism-based. Conditions: Human immunodeficiency virus 1, 120 h. The procedure, abridged: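 Donor PBMC (HIV-, HBV-, HCV-seronegative) stimulated overnight with PHA 2 µg/ml, then infected 2 h with clarified H9/HIV-1IIIB supernatant (20 ng/ml p24), then cultured with IL2 20 U/ml. Compounds added 4 h pre-infection and re-added daily at half concentration; vehicle ≤0.5% methanol. Harvest day 5; gag mRNA by SYBR RQ-PCR vs GUSB (2^-ΔΔCt); three experiments in triplicate; IC50.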

Data set [5] in a line: Inhibition of Human T-cell leukemia/lymphoma virus type 1 reverse transcriptase activity infected in human MT2 cells assessed as level of p19 antigen. The format is cell-based, Human T-cell leukemia virus type I. The settings on record: Primate T-lymphotropic virus 1, MT2.
Data set [6] has as its target Human immunodeficiency virus type 1 reverse transcriptase (Human immunodeficiency virus 1, UniProt Q72547). As to the kind of experiment: Inhibition of HIV1 3B reverse transcriptase activity. Summed up: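 Commercial purified HIV-1 RT replaced the virion lysate in the same cell-free reverse transcription/20-cycle amplification assay. RTIC50 came from band densitometry over three independent experiments, with no compound pre-activation.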

The nature of data set [7]: Cytotoxicity against human MOLT3 cells after 24 hrs by MTS assay. It counts as cell-based, MOLT-3. Summed up:
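MOLT-3 cells (1 × 10^4) were exposed for 1 day in RPMI with 5% FBS to seven concentrations (1 ng/ml–1 mg/ml). MTS formazan formation was read at 490 nm after 1 h with reagent. Mean CC50 comes from three independent experiments.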
Background: Tetrazolium dyes change colour on reduction, which living cells bring about.

A short description of data set [8]: Cytotoxicity against PHA-stimutated human PBMC after 24 hrs by MTS assay. The format is cell-based. Conditions: PHA-stimulated PBMC.
Data set [9] can be described thus: Ratio of zidovudine CC50 to compound CC50 for human MOLT3 cells. It counts as ADME, cell-based, MOLT-3.
Data set [10] is described as follows: Ratio of Lamivudine CC50 to compound CC50 for human MOLT3 cells. The format is ADME, cell-based, MOLT-3.
Data set [11] can be described thus: Ratio of nevirapine CC50 to compound CC50 for human MOLT3 cells. It counts as ADME, cell-based, MOLT-3.
The test system of data set [12] is Human T-cell leukemia virus type I. Nature of the data set: Antiviral activity against Human T-cell leukemia/lymphoma virus type 1 infected in human PBMC assessed as inhibition of tax/rex gene expression at 0.27 ug/ml after 3 weeks post infection by quantitative real time RT-PCR. The format is functional. The settings on record: Primate T-lymphotropic virus 1, 504 h.

The test system of data set [13] is Human immunodeficiency virus 1. As to the kind of experiment: Antiviral activity against HIV1 infected in human PBMC assessed as inhibition of gag gene expression at 0.27 ug/ml after 5 days post infection by quantitative real time RT-PCR. It counts as functional. Conditions: Human immunodeficiency virus 1, 120 h.
Data set [14] has as its system Human T-cell leukemia virus type I. As to the kind of experiment: Antiviral activity against Human T-cell leukemia/lymphoma virus type 1 infected in human PBMC assessed as inhibition of tax/rex gene expression at 5 ug/ml after 3 weeks post infection by quantitative real time RT-PCR. The format is functional, organism-based. Summed up: as §1
Data set [15] relates to Human immunodeficiency virus 1. As to the kind of experiment: Antiviral activity against HIV1 infected in human PBMC assessed as inhibition of gag gene expression at 1 ug/ml after 5 days post infection by quantitative real time RT-PCR. The format is functional, organism-based. Summed up: as §2
The subject of data set [16] is Human T-cell leukemia virus type I. Nature of the data set: Ratio of IC50 for nevirapine to compound IC50 for Human T-cell leukemia/lymphoma virus type 1 reverse transcriptase activity.
The nature of data set [17]: Ratio of CC50 for PHA-stimulated human PBMC to IC50 for HIV1 infected in human PBMC.
The test system of data set [18] is Human T-cell leukemia virus type I. Nature of the data set: Antiviral activity against Human T-cell leukemia/lymphoma virus type 1 infected in human PBMC assessed as inhibition of tax/rex gene expression at 22.93 ug/ml after 3 weeks post infection by quantitative real time RT-PCR. It counts as functional. The settings on record: Primate T-lymphotropic virus 1, 504 h.

For data set [19], the system named is Human immunodeficiency virus 1. Nature of the data set: Antiviral activity against HIV1 infected in human PBMC assessed as inhibition of gag gene expression at 0.23 ug/ml after 5 days post infection by conventional RT-PCR. The settings on record: Human immunodeficiency virus 1, 120 h.

Values after ≈ are worked out from the molar mass of the structure shown. Active and inactive are the calls of the source. The calls are words filed in the database; no cut-off is given here. Where only a bound is given, the exact number is not on record here.

As to `CC(=O)O[C@H]1CC(=O)OC(C)(C)[C@@H]2CC(=O)[C@]3(C)[C@H](CC[C@@]4(C)[C@@H](c5ccoc5)OC(=O)[C@H]5O[C@]543)[C@@]12C` [NOMILIN], the inhibition entry in data set [1] and in data set [2] was “Active” in each case. The IC50 (in general, the point on the concentration scale where inhibition reaches its midpoint) in [3] was 3.98 µg/mL (≈ 7.73 µM); in [4] it was 13 µg/mL (≈ 25.3 µM); in data set [5], 0.0026 µg/mL (≈ 0.00505 µM); in data set [6], 6.65 nM. The CC50 (in general, the concentration that lowers cell viability or growth by half) at 24 h in data set [7] amounted to 756 µg/mL (≈ 1470 µM); in [8], 692 µg/mL (≈ 1340 µM). The selectivity ratio in data set [9] was found to be 230; in data set [10], 130; in [11], 40.

Consider `Cc1cn([C@H]2C[C@H](N=[N+]=[N-])[C@@H](CO)O2)c(=O)[nH]c1=O` [ZIDOVUDINE], for which the inhibition at 0.27 µg/mL in [12] and in data set [13] was 100% in each case. The IC50 in [3] was found to be 0.16 µg/mL (≈ 0.599 µM). Besides, the 50% cytotoxic concentration (CC50) at 24 h amounted to 3.24 µg/mL (≈ 12.1 µM) in data set [7] and 31.2 µg/mL (≈ 117 µM) in [8].

As for `Cc1ccnc2c1NC(=O)c1cccnc1N2C1CC1` [NEVIRAPINE], the inhibition (as a rule, the change of the read-out against control, counted positive when it falls) at 0.27 µg/mL in [13] was found to be 100%. Moreover, in data set [5], the IC50 was more than 0.266 µg/mL. In addition, the CC50 at 24 h turned out to be 20.1 µg/mL (≈ 75.3 µM) in [7] and 40.9 µg/mL (≈ 154 µM) in data set [8].

As to `CC1(C)O[C@H]2CC(=O)OC[C@]23[C@H]2CC[C@@]4(C)[C@H](c5ccoc5)OC(=O)[C@H]5O[C@]54[C@]2(C)C(=O)C[C@@H]13` [LIMONIN], the inhibition entry in [14] and in data set [15] was “Active” throughout. Also, the IC50 in data set [3] was 1.07 µg/mL (≈ 2.27 µM); in data set [4] it was 0.92 µg/mL (≈ 1.96 µM); in data set [5], 0.00031 µg/mL (≈ 0.000659 µM); in data set [6], 8.99 nM. Moreover, the Ratio IC50 in [16] is more than 1000. In addition, the CC50 at 24 h in [7] was determined as 202 µg/mL (≈ 428 µM); in [8], 452 µg/mL (≈ 960 µM). Further, the results for the selectivity ratio in [9], in data set [10] and in data set [11] were 62, 33 and 10, respectively. The “Ratio CC50/IC50” value in data set [17] was found to be 450.

As to `Nc1ccn([C@@H]2CS[C@H](CO)O2)c(=O)n1` [LAMIVUDINE], the inhibition at 22.93 µg/mL in [18] turned out to be 100%. The half-inhibitory concentration (IC50) in data set [3] was 14.2 µg/mL (≈ 62.1 µM); in data set [4], 0.19 µg/mL (≈ 0.829 µM). In addition, the cytotoxic concentration (CC50) at 24 h in [7] was found to be 5.94 µg/mL (≈ 25.9 µM); in [8] it was 53 µg/mL (≈ 231 µM). Besides, in data set [19], the inhibition at 0.23 µg/mL stood at 100%.
